Reference: ChEMBL document CHEMBL4513216, “Probing the Open Global Health Chemical Diversity Library for Multistage-Active Starting Points for Next-Generation Antimalarials” (ACS Infect Dis, 2020)

Experiment: Toxicity liver stage against HepG2, at 10uM
Assay type: cell-based
Design: test concentration 10 uM, cell line HepG2-A16-CD81EGFP
Settings: human, HepG2-A16-CD81EGFP cells; read-out: INHIBITION
Procedure, shortened: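 Uninfected HepG2-A16-CD81EGFP cells, 3 × 10^3 per well, 1536-well, plated on prespotted compound at 10 μM final, parasite-free screening media added to match infected plates; puromycin 10 μM positive, DMSO 0.5% negative; run in parallel with 48 h PbLuc assay at 37 °C, 5% CO2; viability by CellTiter-Glo luminescence, normalized to controls.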

Row | Compound | cytotoxicity at 10 µM [%]
1 | COC(=O)c1cccc(C(=O)N2CCN(c3ccc(OC)cc3)CC2)n1 | -7.12
2 | CC(=O)c1cn(CCC(=O)Nc2c3c(nn2C)CSC3)c2ccccc12 | -1.93
3 | COC(=O)[C@H](CCSC)NC(=O)Cc1c(C)nn(-c2ccccc2)c1C | -1.65
4 | CC1(C)OCC2(CO1)CN(S(=O)(=O)c1ccc(Cl)s1)C2 | -0.295
5 | N#Cc1ccc(S(=O)(=O)Nc2cnn(C3CCOCC3)c2)cc1 | -11.3
6 | CN(Cc1cccs1)C1CCC[C@@H]2CN(C(=O)c3cccn3C)C[C@H]12 (stereo not given in full) | 22.6
7 | O=C(NCC1CC[C@@]2(CNCCOC2)O1)c1cnccn1 (stereo not given in full) | 9.44
8 | COCCNC(=O)[C@]12COC[C@H]1CN(c1cc(OC)ncn1)C2 | 4.32
9 | CN1CCN(CC2CC2)C(=O)C12CCN(C(=O)c1cnccn1)CC2 | 7.95
10 | Fc1cccc(N2CCc3ncnc(N4CCOCC4)c3CC2)c1 | 9.49
11 | CC(=O)c1cn(CCC(=O)N[C@H](C(=O)O)C(C)C)c2ccccc12 | 8.86
12 | O=c1[nH]c2nc(N3CCSCC3)ncc2c(=O)n1-c1cccc(F)c1 | -1.82
13 | O=C(NCc1cccs1)C1CN(C(=O)c2cccs2)CC12CCOCC2 (stereo not given) | -11.5
14 | CC1CCN(C(=O)C(C)n2cc(Br)cn2)CC1 (stereo not given) | 11.3
15 | COc1cccc(-c2cc(C(=O)N3N=C(C)CC3(O)C(F)F)[nH]n2)c1 (stereo not given) | 8.46
16 | Cc1nn(C)c(C)c1CN(C)CC1(O)CCCN(C)C1 (stereo not given) | 6.5
17 | O=C(NCC1CC1)c1nnc2ccc(Cl)cc2n1 | 0.318
18 | Cc1nn(C)cc1-c1cc(C(=O)NCC(C)(C)c2ccc(F)cc2)n[nH]1 | -1.29
19 | Cc1cc(N2CCCC(c3nccnc3N(C)C)C2)ncn1 (stereo not given) | -1.77
20 | Cc1csc2c(C3CCCN(C(=O)CCn4cncn4)C3)nc(C)n12 (stereo not given) | 7.96
21 | c1cc(-c2cnc(NC3CC3)nc2[C@@H]2CCCO2)ccn1 | 8.72
22 | Cc1cnc(-c2nc(O)c3c(n2)CN(C(=O)CC2CCCC2)CC3)cn1 | -1.37

Row | Compound | cytotoxicity at 10 µM [%]
23 | Cc1ccc(CNCCN2CCOCC2)o1 | -2.62
24 | Cc1ccsc1C(=O)N1CCC2(CC(N(C)c3ccncn3)C2)C1 (stereo not given) | -5.75
25 | O=C(NC1CC1)c1cc(C(F)(F)F)cc(C(=O)NC2CC2)n1 | 9.97
26 | CC(NC(=O)N1CCC2(C1)OCCO2)c1cccc(Cl)c1 (stereo not given) | -6.88
27 | COc1ccccc1CN(C)C(=O)C[S+]([O-])Cc1cc(C)on1 (stereo not given) | 0.788
28 | CCc1ccc(C(C)NCc2nccn2Cc2ccccc2)o1 (stereo not given) | -1.2
29 | CN(Cc1cnn(C)c1)C(=O)CCC(=O)c1ccc2c(c1)OCCO2 | -1.14
30 | Cc1nc(COc2ccc(OC(C)C(N)=O)cc2)oc1C (stereo not given) | -1.65
31 | O=C(c1cnc(NCCC2CCCO2)c(Cl)c1)N1CCOCC1 (stereo not given) | 7.74
32 | Cc1cc(C(=O)NC2CCN(c3ncccc3C#N)CC2)no1 | -7.25
33 | Cc1ccc(C(=O)N(CCC#N)Cc2ccccn2)cc1C | 0.665
34 | CN(Cc1ccco1)C(=O)NCc1nnc2n1CCC2 | 16.9
35 | Cc1cc(N2CCN(C(=O)c3cc(Cl)c[nH]3)CC2)nc(C)n1 | -2.43
36 | Cc1ccc(C(=O)N2CCN(CCCSCC#N)CC2)cc1F | -145
37 | Cc1nn(CC(=O)N2CCN(c3cnccn3)CC2)c(C)c1Cl | 7.76
38 | CCOC(=O)c1ccc(Nc2ccc(OC)c(N3CCCC3=O)c2)nc1 | 8.46
39 | COCCOCCNC(=O)N1CCc2c(F)ccc(F)c2C1 | -2.23
40 | Cc1cc(C)c2c(c1)C(NC(=O)CSCC(N)=O)CCO2 (stereo not given) | -6.94
41 | Cc1ccc(F)cc1NC(=O)CCn1cncn1 | -0.639
42 | CCC(NC(=O)CS(=O)(=O)C1CCCC1)c1cc(F)ccc1F (stereo not given) | 0.217
43 | CCc1nc(CC(=O)N2CCC(C(=O)N3CCCCC3)CC2)cs1 | 4.92
44 | C[S+]([O-])c1nncn1CCCc1ccc(Cl)cc1 (stereo not given) | -8.64

Row | Compound | cytotoxicity at 10 µM [%]
45 | O=C(NCC1(Sc2ccccc2)CC1)c1cc[nH]n1 | -5.96
46 | O=C(NCC(CO)Cc1ccc(Cl)cc1)c1ccncc1Cl (stereo not given) | 5.21
47 | CCOC1CCCN(C(=O)Nc2cnn(CC(F)F)c2)C1 (stereo not given) | -1.84
48 | COCCn1ccc(NCc2cc3cc(F)ccc3o2)n1 | -8.78
49 | CCC(C)C(=O)NCCc1nc(C(F)(F)F)cs1 (stereo not given) | 2.08
50 | CC(C)NC(=O)COc1nc(C(C)C)no1 | -3.34
51 | Cc1ccccc1S(=O)(=O)NC(=O)CSc1ccc2c(c1)OCCO2 | -1.85
52 | Cc1ccc(OCCC(=O)NC2CCc3nc(C)cn3C2)cc1 (stereo not given) | -5.59
53 | CC1CC2(CCN(C(=O)c3c[nH]cn3)CC2)c2ccccc21 (stereo not given) | 2.44
54 | Cn1cc2c(n1)C(COCC1CC1)CN(Cc1ccsc1)C2 (stereo not given) | -76.1
55 | O=C(c1ccncc1F)N1CCc2ncnc(N3CCOCC3)c2CC1 | -75
56 | Cc1ccc(S(=O)(=O)N2CCC3(CC(C(=O)NC4CCC4)=NO3)C2)cc1 (stereo not given) | -1.77
57 | Cc1ccc(=O)n(CC(=O)N(C)Cc2csc(-c3cccs3)n2)n1 | 6.23
58 | Nc1ncc(CN2CCC(CCC(=O)NC3CC3)CC2)cn1 | 11.7
59 | NC(=O)c1cn2cc(-c3ccccc3Cl)n(CC3CC3)c(=O)c2n1 | -1.35
60 | O=C(c1cc(-c2ccc(O)cc2)n[nH]1)N1CCCC1c1cccnc1 (stereo not given) | -4.09
61 | Cn1c(CN2CCCC2)nnc1C1CCCN(C(=O)N2CCOCC2)C1 (stereo not given) | -0.193
62 | CC(=O)N[C@@H]1CN(Cc2ccccc2-n2nc(C)cc2C)C[C@H]1C(C)C | 4.01
63 | Cn1cc(CN2CCOC(CCNC(=O)c3ccsc3)C2)cn1 (stereo not given) | 2.72
64 | COCCCC1CCCN(Cc2c(C)ccc3ncccc23)C1 (stereo not given) | -136
65 | CC[C@@H](CO)NC(=O)c1cccc(CCC(C)(C)O)c1 | -3.33
66 | COc1ccc(CN2CCC3(CCCN(C)C3=O)C2)c(OC)c1C (stereo not given) | -0.409

Row | Compound | cytotoxicity at 10 µM [%]
67 | CCCc1ccc(CN2CCN(C(=O)C(C)C)[C@@H]3CS(=O)(=O)C[C@@H]32)o1 | 5.39
68 | O=C1NCCN(C(=O)CCN2CCCO2)C1c1cccc(F)c1 (stereo not given) | 5.47
69 | COc1ccc(Cc2ncc3c(n2)CN(C(=O)CN(C)C)C3)cc1 | -1.28
70 | CCc1nccc(CN2CCCC(CNC(=O)c3occc3C)C2)n1 (stereo not given) | 2.28
71 | COc1ccc(OC2CCN(C(=O)CCc3n[nH]c(N)n3)CC2)cc1 | 1.43
72 | O=C(NCCc1cc(=O)[nH]cn1)c1[nH]nc2c1CCCC2 | 2.22
73 | CCN(Cc1ccncc1)Cc1cn(-c2ccccc2)nn1 | -49.8
74 | CCn1ccnc1CN1CCC(Oc2cccc(F)c2)(C(=O)O)CC1 | 3.67
75 | COCc1cn(C2CCN(Cc3ccc(Cl)s3)CC2)nn1 | 5.43
76 | CN(C(=O)C1CCCC1)C(c1cccc(F)c1)c1ccccn1 (stereo not given) | 6.07
77 | O=C(CS(=O)(=O)Cc1ccccc1)NC1CCCCNC1=O (stereo not given) | -1.46
78 | CC(C)c1nnc2n1CCN(CCC(=O)Nc1sccc1C#N)C2 | -25.8
79 | CCc1ccc(S(=O)(=O)Nc2ccc(F)cc2C(=O)O)s1 | 3.69
80 | CN(Cc1noc(C2CC2)n1)C1CCN(Cc2ccccc2C#N)C1 (stereo not given) | -7.8
81 | COc1ccc(-c2nc(CN3CCc4cncnc4C3)no2)cc1 | -3.92
82 | CC(O)CN1CCN(Cc2csc(-c3cnn(C)c3)n2)CC1 (stereo not given) | -4.1
83 | O=C(CN1CCc2c(ncn2C2CC2)C1)NC1CCOCC1 | -13.4
84 | CCc1nc(C2CCCN(C(=O)c3ccc4[nH]cnc4c3)C2)no1 (stereo not given) | 1.48
85 | COc1c(C2CCCN2C(=O)c2cnccn2)c(C)nn1C (stereo not given) | 0.501
86 | c1cnnc(N2CCCC(NCc3ccc(-n4cncn4)cc3)C2)c1 (stereo not given) | -3.14
87 | CC(C)c1nnc2n1CCN(C(=O)c1cccc(OCC(N)=O)c1)C2 | -4.38
88 | Cc1nc(C)n(CC2CCCN2Cc2ccccn2)n1 (stereo not given) | -0.186

Row | Compound | cytotoxicity at 10 µM [%]
89 | Cc1nc(CN2CCCC2Cn2cncn2)nc2ccccc12 (stereo not given) | -1.63
90 | CN(Cc1nc2c(cnn2C)c(=O)[nH]1)Cc1ccccc1Cl | -5.82
91 | CC(C)(CNC(=O)NCCOc1cccc(F)c1)C(N)=O | -8.93
92 | Cc1noc(C(C)C)c1C(=O)NCC(c1cccc(F)c1)N(C)C (stereo not given) | -7.46
93 | Cc1ccc(N2CCCC(NCc3ccsc3)C2)nn1 (stereo not given) | -7.42
94 | N#Cc1cccnc1OC1CCNCC1 | -8.99
95 | O=C(NCC1CCC2(CCNCC2)CO1)c1ccno1 (stereo not given) | 12.5
96 | CCOCC1CN(C(=O)c2ccnnc2)Cc2cnn(CC)c21 (stereo not given) | -77.8
97 | CNC(=O)c1cc(C2CCCNC2)n[nH]1 (stereo not given) | 9.03
98 | Cc1cc(C)nc(C2CCCNC2)n1 (stereo not given) | 9.85
99 | C1CCN(CCOC2CCNC2)CC1 (stereo not given) | 6.32
100 | Cc1cccc(S(=O)(=O)N2CC[C@H]3[C@H]2CCN3c2ncccn2)c1 | 0.995
101 | O=C([C@H]1C[C@H]2OCC[C@H]2N(Cc2ccccn2)C1)N1CCCCO1 | -73.3
102 | Cc1cnc(N2CC[C@@H]3O[C@H](COCc4ccccn4)CC[C@@H]32)nc1 | -76.3
103 | O=C1[C@H]2CN(CC3CCOCC3)C[C@H]2CN1c1ccsc1 | 8.52
104 | COCC(=O)N1CCCC2(COCCN(CCN(C)C)C2)C1 (stereo not given) | 8.76
105 | O=C(C1CCCO1)N1CCC2(CC1)COCCN(Cc1ccncc1)C2 (stereo not given) | -81.1
106 | CN(C)CCO[C@@H]1CC[C@H]2[C@H]1OCCN2C(=O)CCc1ccccc1 | -6.69
107 | c1cnc(N2CCC3(CCN(CC4CCOCC4)CC3)C2)nc1 | 1.29
108 | O=C([C@H]1C[C@@H]2[C@@H](C1)OCCN2CC1CC1)N1CCCC1 | -2.2
109 | CC(C)N1[C@H](Cn2cncn2)C[C@@H]2CNCC[C@@H]21 | 1.9
110 | Cc1ccccc1CNC(=O)N1C[C@@H]2C[C@H](C(=O)N(C)C)[C@H](C1)O2 | 5.44
